Holding throughout (set-up): scale not given: the % may be the effect or the level left
Assay [1] concerns the target Calcium/calmodulin-dependent protein kinase type IV (Homo sapiens) (UniProt Q16566). The experiment in a line: Inhibition of Calcium/calmodulin-dependent protein kinase type IV at 100 nM. In outline:
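Panel profiling of isolated kinases with inhibitor at 100 nM and 500 nM. […] Remaining kinase activity is expressed as % of control and is the mean of duplicate assays.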

Assay [2] concerns the target Rho-associated protein kinase 2 (Homo sapiens) (UniProt O75116). The assay can be described thus: Inhibition of Protein kinase ROCK2 at 500 nM. In outline: (§1)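 Panel of 39 kinases, each tested at 100 and 500 nM inhibitor. […] Activity is expressed as % of control and is the mean of duplicate assays.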
Assay [3] concerns the target Serine/threonine-protein kinase Chk2 (Homo sapiens) (UniProt O96017). The assay can be described thus: Inhibition of Serine/threonine-protein kinase Chk2 at 100 nM. In outline: as §1

Sequence of Calcium/calmodulin-dependent protein kinase type IV (Homo sapiens) (Q16566 whole entry): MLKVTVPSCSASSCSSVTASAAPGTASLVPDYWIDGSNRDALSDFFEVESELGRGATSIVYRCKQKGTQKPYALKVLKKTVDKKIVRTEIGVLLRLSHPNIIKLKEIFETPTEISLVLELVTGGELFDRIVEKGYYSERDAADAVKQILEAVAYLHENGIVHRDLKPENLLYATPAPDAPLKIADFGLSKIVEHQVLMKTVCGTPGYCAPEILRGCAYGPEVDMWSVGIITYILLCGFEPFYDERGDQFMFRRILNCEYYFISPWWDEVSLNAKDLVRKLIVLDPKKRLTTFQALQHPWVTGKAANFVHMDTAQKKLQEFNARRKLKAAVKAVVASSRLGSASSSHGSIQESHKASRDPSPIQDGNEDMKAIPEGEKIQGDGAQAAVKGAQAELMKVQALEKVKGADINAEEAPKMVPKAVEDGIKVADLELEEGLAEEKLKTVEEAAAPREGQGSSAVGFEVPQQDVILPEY
Sequence of Rho-associated protein kinase 2 (Homo sapiens) (O75116 whole entry, looked up): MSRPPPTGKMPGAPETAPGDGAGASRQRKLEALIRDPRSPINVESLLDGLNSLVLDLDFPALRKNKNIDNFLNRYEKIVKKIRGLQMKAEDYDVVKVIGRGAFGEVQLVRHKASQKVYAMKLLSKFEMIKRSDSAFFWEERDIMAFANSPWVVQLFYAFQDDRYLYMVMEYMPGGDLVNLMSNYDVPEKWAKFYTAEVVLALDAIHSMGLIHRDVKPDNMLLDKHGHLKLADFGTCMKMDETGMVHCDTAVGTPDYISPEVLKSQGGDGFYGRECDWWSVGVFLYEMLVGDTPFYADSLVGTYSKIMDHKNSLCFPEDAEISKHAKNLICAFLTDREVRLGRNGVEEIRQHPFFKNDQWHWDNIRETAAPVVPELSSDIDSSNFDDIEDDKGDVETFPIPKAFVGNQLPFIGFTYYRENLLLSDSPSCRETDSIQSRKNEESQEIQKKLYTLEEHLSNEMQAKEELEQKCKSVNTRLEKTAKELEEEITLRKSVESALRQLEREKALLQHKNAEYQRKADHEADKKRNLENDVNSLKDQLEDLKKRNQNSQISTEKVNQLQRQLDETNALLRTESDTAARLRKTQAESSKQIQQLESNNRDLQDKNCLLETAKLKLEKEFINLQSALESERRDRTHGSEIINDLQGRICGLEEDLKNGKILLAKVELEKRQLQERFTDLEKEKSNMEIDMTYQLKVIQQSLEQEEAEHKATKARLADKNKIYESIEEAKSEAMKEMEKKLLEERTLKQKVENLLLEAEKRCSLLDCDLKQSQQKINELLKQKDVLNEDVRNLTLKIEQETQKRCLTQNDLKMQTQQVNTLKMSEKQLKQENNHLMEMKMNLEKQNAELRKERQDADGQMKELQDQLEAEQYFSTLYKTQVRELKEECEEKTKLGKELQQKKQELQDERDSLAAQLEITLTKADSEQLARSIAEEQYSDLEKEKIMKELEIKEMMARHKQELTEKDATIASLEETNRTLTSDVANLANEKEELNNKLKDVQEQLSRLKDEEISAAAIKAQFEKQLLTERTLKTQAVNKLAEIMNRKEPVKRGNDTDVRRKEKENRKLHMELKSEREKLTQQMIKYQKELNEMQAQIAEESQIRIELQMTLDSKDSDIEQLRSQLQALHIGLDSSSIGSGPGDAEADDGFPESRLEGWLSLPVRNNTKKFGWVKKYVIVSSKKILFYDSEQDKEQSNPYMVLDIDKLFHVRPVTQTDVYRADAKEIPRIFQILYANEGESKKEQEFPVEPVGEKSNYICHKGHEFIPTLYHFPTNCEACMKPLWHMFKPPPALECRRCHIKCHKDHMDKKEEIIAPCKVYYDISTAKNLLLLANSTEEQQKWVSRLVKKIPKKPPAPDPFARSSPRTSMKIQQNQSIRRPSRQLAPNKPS
Sequence of Serine/threonine-protein kinase Chk2 (Homo sapiens) (O96017 whole entry): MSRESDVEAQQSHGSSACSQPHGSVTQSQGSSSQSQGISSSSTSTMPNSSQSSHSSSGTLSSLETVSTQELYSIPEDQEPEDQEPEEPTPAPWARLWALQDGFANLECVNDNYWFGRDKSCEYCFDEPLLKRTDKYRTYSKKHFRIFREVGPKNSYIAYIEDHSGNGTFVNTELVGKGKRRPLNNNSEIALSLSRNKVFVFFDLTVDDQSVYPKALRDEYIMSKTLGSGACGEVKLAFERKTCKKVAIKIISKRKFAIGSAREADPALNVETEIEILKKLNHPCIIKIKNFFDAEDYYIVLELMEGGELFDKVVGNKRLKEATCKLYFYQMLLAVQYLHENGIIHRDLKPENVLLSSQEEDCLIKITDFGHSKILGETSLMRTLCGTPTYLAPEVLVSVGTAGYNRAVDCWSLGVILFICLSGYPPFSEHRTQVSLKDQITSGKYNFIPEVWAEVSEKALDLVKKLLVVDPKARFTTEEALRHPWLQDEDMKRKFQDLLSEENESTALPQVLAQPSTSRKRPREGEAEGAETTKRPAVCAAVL

For the molecule `Cn1ccc2ccc3c4[nH]c5c(CCCN[C@H]6CC[C@H](O)CC6)cccc5c4c4c(c3c21)C(=O)NC4=O`, the Control in assay [1] is 108%; in assay [2] it was 62%; in assay [3], 84%.

The values above are taken from ChEMBL document CHEMBL1136094, “Novel, potent and selective cyclin D1/CDK4 inhibitors: indolo[6,7-a]pyrrolo[3,4-c]carbazoles” (Bioorg Med Chem Lett, 2003).
